Screening results (PubChem BioAssay)
T cruzi repl – blocks replication of Trypanosoma cruzi | AID 1885 | T. cruzi beta-gal in NIH3T3, luminescence, 90 h | hit rate 1.4% among 300,000 | inhibition, % (no concentration beside the values);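 active = mean inhibition across valid replicates above about 55%, limit read from the data; inconclusive = mean below that limit but half or more replicates reach it; inactive = mean below it, under half of replicates reach it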;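 also: signal also drops with host cell toxicity which is not excluded here; 0% = plate median of DMSO wells and 100% = zero luminescence signal; higher percent means less beta-gal luminescence so fewer parasites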
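Material: NIH/3T3 host cells with β-galactosidase reporter T. cruzi; Input: 5,000 host fibroblasts per well; Medium: DMEM, 2% fetal bovine serum; Compound: 50 nL DMSO compound solution per well; Schedule: 3 h host attachment, then at least 90 h co-culture; Detection: luminescent β-galactosidase signal after 60 min lysis.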
CSC inhib – blocks cancer stem cells. cancer stem cell-like cells viability, luminescence. inhibition, % at 7.5 µM. hit rate 1.1% among 300,000; in the data active = inhibition above about 75%; inconclusive = no clear call, values can overlap the other calls; tested in HMLE shEcad cells
PREPL inh – inhibits the human prolyl oligopeptidase-like enzyme; Q4J6C6; recombinant PREPL, fluorescence polarization activity-based probe; inhibition, % at 5.96 µM; hit rate 0.68% among 320,000; AID 2751; in the data active = inhibition above about 43%;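 also: 0% = enzyme with DMSO and 100% = wells lacking enzyme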
Target sequence (Q4J6C6 whole entry, looked up): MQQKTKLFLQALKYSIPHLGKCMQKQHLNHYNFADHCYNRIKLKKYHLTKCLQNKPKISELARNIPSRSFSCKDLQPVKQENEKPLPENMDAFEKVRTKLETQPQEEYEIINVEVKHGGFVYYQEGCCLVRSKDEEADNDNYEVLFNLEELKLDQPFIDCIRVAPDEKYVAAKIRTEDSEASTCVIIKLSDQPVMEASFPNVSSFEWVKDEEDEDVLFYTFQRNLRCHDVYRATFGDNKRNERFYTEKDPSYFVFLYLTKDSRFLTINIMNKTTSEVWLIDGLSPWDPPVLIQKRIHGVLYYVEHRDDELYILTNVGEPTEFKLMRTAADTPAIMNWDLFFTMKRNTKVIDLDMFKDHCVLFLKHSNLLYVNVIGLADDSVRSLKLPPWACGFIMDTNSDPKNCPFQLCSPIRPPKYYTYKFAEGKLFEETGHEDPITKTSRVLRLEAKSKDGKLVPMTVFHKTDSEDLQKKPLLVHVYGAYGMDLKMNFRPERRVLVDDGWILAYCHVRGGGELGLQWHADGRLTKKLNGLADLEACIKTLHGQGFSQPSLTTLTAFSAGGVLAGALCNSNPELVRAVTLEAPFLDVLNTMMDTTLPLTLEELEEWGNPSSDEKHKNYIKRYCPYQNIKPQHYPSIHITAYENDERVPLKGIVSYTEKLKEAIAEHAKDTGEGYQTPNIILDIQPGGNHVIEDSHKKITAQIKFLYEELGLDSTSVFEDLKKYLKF
Beta cell apopt – blocks beta cell apoptosis; INS-1E cytokine-induced death, ATP luminescence, 48 h; percent of positive-control rescue, neutral wells zero; protection from apoptosis, % (no concentration beside the values); hit rate 0.8% among 300,000; AID 435005;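 active = Every replicate reaches about 75%, or at least half do and their mean reaches it too, limit read from the data; inconclusive = At least half of replicates reach the limit but their mean does not; inactive = Under half of replicates reach the limit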;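 also: 0% = cytokine-treated negative control wells and 100% = positive control rescue; higher means more ATP so stronger rescue from cytokine killing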
CHOP inh – blocks CHOP induction under ER stress; AID 2732; hit rate 3.8% among 220,000; CHO-K1 CHOP-promoter luciferase, tunicamycin-induced, 15-18 h; inhibition, % at 10 µM;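 active = compounds that reduced the stress-induced luciferase reporter signal by more than about 70% of percent inhibition, limit read from the data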;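 also: 0% = tunicamycin plus vehicle and 100% = wells without tunicamycin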
GRIN3A LBD mod – modulates the human NR3A ligand-binding domain; NR3A LBD differential scanning fluorimetry, Tm shift; 0% = protein alone, 100% = glycine-bound protein; Tm shift relative to glycine control, % at 25 µM; hit rate 2.5% among 340,000;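 active = melting temperature shift of at least 10% of the positive control shift, at one fixed dose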
* = called active by the depositor; ? = inconclusive; . = no result shown. A selection: hits, their analogues and other compounds. The true share with any hit is near 6.7%.

SMILES	T cruzi repl	CSC inhib	PREPL inh	Beta cell apopt	CHOP inh	GRIN3A LBD mod
C/C(=N\Nc1ccc([N+](=O)[O-])cc1)c1ccc(N)cc1	4.2	19.5	10.2	-8.6	-16.1	11.1*
CCCCCCCC[n+]1c(C)n(-c2ccccc2)c2ccc(NC(C)=O)cc21	64.6*	-2.5	13.8	101.6*	42.9	1.2
Cc1cc(Nc2ccccc2Cl)nc(-c2ccccc2O)n1	17.2	50.7	-2.1	13.9	.	1.2
COc1ccc(NC(=O)c2cc(-c3cccnc3)nc3c(C)c(C)ccc23)c(OC)c1	55.7*	2.5	1.1	10.6	34.9	-1.3
CNc1ccc(C(=O)OCC(=O)Nc2ccnn2C(C)C)cc1[N+](=O)[O-]	.	.	-1.5	-6.0	.	3.0
O=C(c1ccccc1)c1c2c(cc3sc4ccccc4[n+]13)-c1cccc3cccc-2c13	.	63.7	22.6	98.4*	82.4*	-7.5
O=C(Nc1cccc(F)c1)Nc1cccc(Cl)c1	29.6	22.9	-3.6	17.0	.	42.0*
O=C(Nc1ccccc1-c1nc2ccccc2[nH]1)c1ccc(S(=O)(=O)N2CCCCC2)cc1	58.5*	.	.	.	11.7	6.5
COc1ccc(-c2csc3ncnc(Sc4nnnn4C)c23)cc1	.	52.5	23.8	-18.5	.	0.2
CC(C)c1cc(C(C)C)c(S(=O)(=O)N2c3ccccc3[C@]3(Br)C[C@H]4C(=O)N[C@@H](Cc5ccccc5)C(=O)N4[C@H]23)c(C(C)C)c1	55.3*	.	.	.	.	.
COc1ccc(C(=O)C2CCCN(Cc3cccc4c3OCO4)C2)cc1OC (stereo unspecified)	62.0*	68.7	-7.3	5.7	-2.3	-1.1
COc1ccc(-c2n[nH]c(C)c2-c2ccc(Cl)cc2)c(O)c1	-17.8	47.0	-5.2	17.8	92.9*	10.4*
CC(C)C[C@H](CO)N(Cc1ccccc1)S(=O)(=O)N(Cc1ccccc1)[C@@H](CO)CC(C)C	.	107.2*	9.2	-5.3	.	3.4
Cc1ccc(-c2ccc(=O)[nH]n2)cc1	-5.5	-10.5	-4.3	0.1	37.0	0.0
COc1ccc(/C=C/C=N/NC(=O)COc2ccc(OC)cc2)cc1	2.1	1.1	-0.5	-5.9	22.7	-14.9
C#CCOCCOCCOCCNc1nc(N2CCN(C(=O)CCCCCCCCCCNC(=O)[C@H](CCC(=O)O)n3cc(CCCCCN)nn3)CC2)nc(N2CCN(C(=O)CCCCCCCCCCNC(=O)[C@@H]([C@H](C)O)n3cc(C)nn3)CC2)n1	.	9.8	-1.9	-3.9	.	-3.3
CCC(C)c1ccc(NC(=S)NC2CCN(Cc3ccccc3)CC2)cc1 (stereo unspecified)	24.2	35.6	5.6	110.9*	86.8*	-5.9
CCCCCCCCCC[N+](C)(C)CC/C=C1/c2ccccc2Sc2ccc(Cl)cc21	46.7	105.6*	39.9	91.4*	.	22.2*
CCN(CC)CCNC(=O)c1ccc(NC(=O)c2cn(-c3ccccc3)nc2-c2cccs2)cc1	45.7	33.1	-56.0	78.5*	66.6	-7.6
Cc1ccc(C(=O)Nc2nnc(S(=O)(=O)N3CCOCC3)s2)cc1	-9.3	-4.8	8.9	6.7	.	-20.1
Cc1cc(NCc2ccccc2)nc(-c2ccccc2O)n1	9.5	.	14.7	-5.6	79.2*	1.0
O=C(CSc1nc(=O)[nH]c2c1CCCC2)Nc1cc(C(F)(F)F)cc(C(F)(F)F)c1	27.6	-5.8	5.5	.	.	10.3*
Cc1ccc(C)c(NC(=O)Cn2cnc3c(oc4ccccc43)c2=O)c1	-2.9	-14.4	-5.4	-6.7	72.0*	-1.9
Cn1c2ccccc2c2cc(/C=N/NC(=O)c3cc(O)cc(O)c3)ccc21	-9.5	-4.2	32.2	15.1	.	27.6*
Cc1ccc2oc(C(=O)N3CCN(CC(=O)NC(C)C)CC3)c(C)c2c1	3.8	-1.1	12.4	-4.9	.	-3.0
SMILES	T cruzi repl	CSC inhib	PREPL inh	Beta cell apopt	CHOP inh	GRIN3A LBD mod
COc1ccc(Cn2cc3c(-c4ccc(F)cc4)nnc-3c3cc(OC)c(OC)cc32)cc1	.	28.5	-23.7	99.6*	42.5	-17.2
Cc1ccccc1OCC(=O)O/N=C(\N)Cc1ccc(Cl)cc1	-0.2	5.0	14.7	0.1	53.9	-1.1
CCOC(=O)CSc1nc2sc3c(c2c(=O)n1C1CCCCC1)CCN(C)C3	56.7*	-12.1	8.2	-0.5	6.3	-3.8
Cc1cc(/C=c2\sc3nc4ccccc4n3c2=O)c(C)n1-c1ccc(C(=O)O)cc1	-1.7	.	.	.	-26.9	-401.3
CC(C)c1ccccc1-n1c(SCc2cc(=O)oc3ccc4ccccc4c23)nnc1-c1cccnc1	13.7	75.8*	12.4	10.1	11.3	-6.0
CCc1ccc(OCc2nnc(NC(=O)c3cccs3)s2)cc1	-53.9	-8.7	-16.5	-2.1	71.6*	1.8
CCOC(=O)c1c(NC(=O)CN2CCCCC2)sc(CN(C)C)c1-c1ccccc1	67.7*	8.2	-0.8	6.3	-7.3	-2.7
COCc1nnc(NC(=O)c2ccc(S(=O)(=O)N3CCCc4ccccc43)cc2)o1	-41.5	50.4	-3.9	13.7	11.9	-4.8
O/N=C/c1cc(Br)ccc1OCc1ccc(F)cc1	3.1	14.3	-28.1	-3.5	.	-20.7
C[C@H](CO)N1C[C@H](C)[C@@H](CN(C)S(=O)(=O)c2ccc(F)cc2)Oc2ccc(NS(=O)(=O)c3ccc(F)cc3)cc2C1=O	.	-18.3	14.2	4.7	.	-7.2
CCOC(=O)N1CCN(Cc2nc(N)nc(Nc3ccc(Oc4ccccc4)cc3)n2)CC1	.	10.7	20.4	.	74.3*	-5.1
O=C1/C(=C\c2cccc(O)c2)SC(=S)N1Cc1ccccc1	9.0	19.9	1.2	-5.8	.	4.7
Cc1ccc(C(=O)NCC(=O)OCC(=O)c2c(N)n(C)c(=O)n(C)c2=O)s1	-12.5	-10.0	3.1	-3.9	4.4	-1.8
CC1CCN(c2cc(N3CCOCC3)c(F)cc2[N+](=O)[O-])CC1	33.3	-1.5	0.5	6.0	81.5*	14.6*
COc1cc(C(c2nnnn2C2CCCC2)N2CCN(C)CC2)cc(OC)c1OC (stereo unspecified)	1.9	-7.3	-3.3	2.5	11.7	-1.5
O=C1C2C3C=CC(C4CC34)C2C(=O)N1Cc1ccccc1 (stereo unspecified)	-8.3	.	-2.3	-2.1	-4.5	0.5
COc1ccc(Cl)cc1NC(=O)Nc1ccc(C(=O)N2CCOCC2)cc1	10.4	-10.0	1.6	-9.2	.	-3.6
c1ccc(-c2nc(NCCCn3ccnc3)c3oc4ccccc4c3n2)cc1	26.1	3.0	1.9	3.2	23.0	-17.3
Cc1ccc(Cl)cc1NC(=S)N/N=C/c1cccc2ccccc12	58.9*	?	12.4	11.7	-36.2	9.6
CC1=C(/C=C/C(C)=C/C=C/C(C)=C\C(=O)O)C(C)(C)CCC1	4.8	8.9	-5.9	-16.7	-13.8	2.8
O=C(NC(=S)Nc1ccc(O)cc1)c1ccccc1Cl	-9.3	8.9	-2.4	-10.0	11.1	16.2*
C/C(N)=C(/C#N)C(=O)COC(=O)C1CCN(S(=O)(=O)c2cccs2)CC1	.	-10.0	-7.0	-5.8	.	6.0
COc1ccc(NC(=O)c2ccco2)cc1NC(=O)c1c(F)c(F)c(OC)c(F)c1F	-2.2	-2.7	8.8	-2.3	32.3	0.8
C#CCOCCOCCOCCNc1nc(N2CCN(C(=O)CCCCCCCCCCNC(=O)[C@H](CO)n3cc(CCCSC)nn3)CC2)nc(N2CCN(C(=O)CCCCCCCCCCNC(=O)[C@H](CCCCN)n3cc(C[C@@H](C)CC)nn3)CC2)n1	55.4*	126.6*	29.2	49.4	.	.
C=CCNC(=O)CN1C(=O)C2C3c4ccccc4C(c4ccccc43)C2C1=O (stereo unspecified)	-0.3	-10.6	8.2	3.9	19.7	-3.1
SMILES	T cruzi repl	CSC inhib	PREPL inh	Beta cell apopt	CHOP inh	GRIN3A LBD mod
Cc1cccc(/C=C\c2nc3ccccc3c(=O)[nH]2)c1	-3.9	58.5	0.0	17.2	100.9*	-0.1
CC(=O)c1c(OC(=O)c2ccccc2)c2ccccc2n1C	-16.3	-5.9	18.5	-8.9	70.5*	1.9
O=c1cc(-c2ccccc2)oc2ccc(Cl)cc12	.	.	.	.	.	14.0*
Cc1ccc(NC(=O)CN(C)C(=O)c2cc(S(=O)(=O)N(C)C)ccc2N2CCCC2)cc1	-2.5	0.1	5.7	-5.7	.	-0.7
CCCC(=O)NC(c1ccco1)c1cc(Cl)c2cccnc2c1O (stereo unspecified)	61.6*	-2.2	28.7	81.6*	-5.5	3.2
CC(C)(C)c1ccc(-c2nnc(SC3CCOC3=O)n2Cc2ccccc2)cc1 (stereo unspecified)	4.4	-9.4	7.5	-5.7	36.8	13.1*
